From PubChem BioAssay AID1517 (The Scripps Research Institute Molecular Screening Center, 2009)
The list shows a part of the results. A number with no mark means an inactive call.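 The calls were made as follows: active = percent inhibition of p97 ATPase above a set limit, the primary screen's mean plus 3 SD (cut at about 15% in these data); inactive = the rest.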

Biological target: Transitional endoplasmic reticulum ATPase (Homo sapiens) (UniProt P55072)
Test: p97 ATPase inhibitors, retest, confirmation, biochemical (AID 1517);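 also: 0% = DMSO wells and 100% = wells lacking p97 protein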
Conditions: recombinant p97 ATPase, Kinase-Glo ATP luminescence; at 8 µM; active compounds read high
How it was run: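 Test system: recombinant p97 ATPase. Buffer or medium: Tris/MgCl2/EDTA/DTT buffer, pH 8.0. Compound dosing: one dose, 8 µM nominal final. Timing: 30 min pre-incubation, 3 h ATP reaction. Technique: Kinase-Glo luminescence. Measure: % inhibition versus DMSO and no-enzyme controls. Benchmarks: DMSO-only and no-enzyme wells. Replication: each compound tested in triplicate.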

Sequence of Transitional endoplasmic reticulum ATPase (Homo sapiens) (P55072 whole entry, looked up): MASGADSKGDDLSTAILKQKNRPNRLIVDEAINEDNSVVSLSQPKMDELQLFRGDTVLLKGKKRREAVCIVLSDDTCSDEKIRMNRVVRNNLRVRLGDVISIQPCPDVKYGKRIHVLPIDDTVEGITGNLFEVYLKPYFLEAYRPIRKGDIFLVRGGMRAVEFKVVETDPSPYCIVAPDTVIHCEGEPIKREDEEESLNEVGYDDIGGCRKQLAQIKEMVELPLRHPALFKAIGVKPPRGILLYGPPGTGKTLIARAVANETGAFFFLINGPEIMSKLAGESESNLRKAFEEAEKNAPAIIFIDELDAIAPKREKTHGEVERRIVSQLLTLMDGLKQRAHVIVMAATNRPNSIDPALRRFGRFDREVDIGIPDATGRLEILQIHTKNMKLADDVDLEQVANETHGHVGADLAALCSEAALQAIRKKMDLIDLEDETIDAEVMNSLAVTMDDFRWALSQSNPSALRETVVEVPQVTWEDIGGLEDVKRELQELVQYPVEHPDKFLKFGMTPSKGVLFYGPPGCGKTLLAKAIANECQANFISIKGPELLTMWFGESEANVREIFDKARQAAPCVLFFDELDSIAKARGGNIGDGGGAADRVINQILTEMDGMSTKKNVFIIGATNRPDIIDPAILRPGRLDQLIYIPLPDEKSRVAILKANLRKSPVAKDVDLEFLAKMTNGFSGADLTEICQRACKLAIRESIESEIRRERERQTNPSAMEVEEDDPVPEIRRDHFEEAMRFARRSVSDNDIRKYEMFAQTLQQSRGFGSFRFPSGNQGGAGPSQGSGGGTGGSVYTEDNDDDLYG

With `O=c1[nH]c(CN2CC=C(c3ccccc3)CC2)nc2scc(-c3cccs3)c12` as the compound, how does the inhibition read?
Its inhibition is 10.8%.
